Test [1] concerns Pseudomonas aeruginosa. Description: Binding affinity to Pseudomonas aeruginosa PA-IIL assessed as change in enthalpy by isothermal titration calorimetry. The procedure, abridged: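 Recombinant PAO1 LecB expressed in E. coli BL21(DE3), in TBS/Ca²⁺ pH 7.4. Ligand (500–1500 μM) titrated into 100 μM LecB at 25 °C with stirring: 19–39 injections, 240 s apart. First injection discarded. One-site binding model fit. Means from three independent titrations.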
In general terms: In ITC the heat of successive injections is recorded.

Test [2] concerns Pseudomonas aeruginosa. Description: Binding affinity to Pseudomonas aeruginosa PA-IIL assessed as change in entropy by isothermal titration calorimetry.

For one molecule, deltaH and TdeltaS results are on record in ChEMBL document CHEMBL5108077, “Discovery of N-β-l-Fucosyl Amides as High-Affinity Ligands for the Pseudomonas aeruginosa Lectin LecB” (J Med Chem, 2022).

`C[C@@H]1O[C@H](O)[C@@H](O)[C@H](O)[C@@H]1O`: the deltaH in the test on Pseudomonas aeruginosa [1] was -7.46 kcal/mol. Also, in the test on Pseudomonas aeruginosa [2], the TdeltaS was 0.0717 kcal/mol.
